Test results reported in paper PMC3041652 (Arteriosclerosis, thrombosis, and vascular biology, 2011).

How the values were obtained:
[1] = tested on: elastinolytic activity in brachiocephalic atherosclerotic lesions; experiment: Elastinolytic in situ zymography of brachiocephalic artery lesions; type: biochemical, mouse
How it was run: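 Brachiocephalic lesion sections came from apoE-knockout mice fed a high-fat diet for 12 weeks. They were incubated with a fluorescently quenched elastin substrate in incubation buffer alone or with added 100 nmol/L test compound, 20 mmol/L EDTA or 1 μmol/L reference MMP inhibitor. Elastinolytic activity was read as green fluorescence.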

other MMPs [2] = conditions: cited from earlier work
[3] = tested on: mouse smooth muscle cells; experiment: FasL-induced apoptosis of smooth muscle cells; type: cell-based; conditions: untreated cells 78±29; unchanged
mouse MMP-12 = mouse MMP-12 (Mus musculus, UniProt P34960); experiment: Inhibition of mouse MMP-12; type: biochemical
human MMP-12 = conditions: read-out: Ki against human MMP-12; cited from earlier work
[4] = tested on: mouse monocyte-derived macrophages; experiment: In vitro proliferation of monocyte-derived macrophages; type: cell-based; conditions: 100 nmol/L
[5] = Plasma concentration of inhibitor after osmotic minipump infusion; type: in vivo, apoE-knockout mice
How it was run: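 ApoE-knockout mice on a high-fat diet (n=6) received test compound at 4.6 mg/kg body weight per day by osmotic minipump. MMP inhibitory activity in plasma was measured with a fluorogenic substrate, and inhibitor concentration was derived from a calibration inhibition curve. Intact compound in plasma extracts was confirmed by micro-HPLC coupled to mass spectrometry.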

[6] = Body weight and plasma lipids after 4 weeks of infusion; type: in vivo, apoE-knockout mice; conditions: 4.6 mg/kg per day for 4 weeks
[7] = tested on: rabbit granuloma foam-cell macrophages; experiment: In vitro serum starvation-induced apoptosis of foam-cell macrophages; type: cell-based
N-cadherin = N-cadherin Western blotting in macrophages treated with active MMP-12; type: cell-based
[8] = tested on: apoE-knockout mice atherosclerotic plaques; type: in vivo, mouse
How it was run: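 ApoE-null mice (71% C57BL/6, 29% 129 background), both sexes, fed a high-fat diet for 8 weeks. They then received subcutaneous interscapular osmotic minipumps of test compound at 4.6 mg/kg body weight per day in sterile PBS (n=23) or PBS alone (n=27), with the diet continued 4 weeks. Brachiocephalic artery, proximal aorta, descending aorta and heart were analysed histologically. Apoptosis and calcification were scored by immunohistochemistry; calcification area was normalised to lesion area; mean±SEM.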

other MMPs [9] = tested on: other MMPs
[10] = tested on: mouse monocyte-derived macrophages; experiment: In vitro serum starvation-induced apoptosis of macrophages; type: cell-based
[11] = tested on: monocyte/macrophage invasion; experiment: In vivo subcutaneous sponge monocyte/macrophage invasion assay; parameters: species or system C57Bl/6;Sv129 mice
How it was run: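 Male C57Bl/6;Sv129 mice carrying multiple subcutaneous sponges were infused by osmotic minipump with test compound (n=7) or PBS (n=7). Sponges were retrieved and either used to isolate monocytes/macrophages or formalin-fixed for histology of proliferation and apoptosis.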

[12] = compared with active MMP-12 alone, 100 nmol/L

mouse MMP-12, sequence (P34960 110-473): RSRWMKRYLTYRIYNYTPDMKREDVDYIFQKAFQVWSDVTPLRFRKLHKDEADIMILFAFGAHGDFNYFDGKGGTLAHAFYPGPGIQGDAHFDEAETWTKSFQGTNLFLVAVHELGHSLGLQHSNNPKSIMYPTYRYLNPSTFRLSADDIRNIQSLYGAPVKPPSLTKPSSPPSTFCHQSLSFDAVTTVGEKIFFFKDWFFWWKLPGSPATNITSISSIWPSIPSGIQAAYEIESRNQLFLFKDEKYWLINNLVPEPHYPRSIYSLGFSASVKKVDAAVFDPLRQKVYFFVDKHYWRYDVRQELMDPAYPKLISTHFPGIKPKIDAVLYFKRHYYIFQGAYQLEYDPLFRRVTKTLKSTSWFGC

**Q.** For `O=C(O)CN(CCN(CC(=O)O)CC(=O)O)CC(=O)O` [EDTA, reference compound], which “reduction of elastinolytic activity” value ([1]; 20 mmol/L) is on record?
**A.** 94±5%

**Q.** With `CNC(=O)[C@H](Cc1ccccc1)NC(=O)[C@H](CC(C)C)[C@H](CSc1cccs1)C(=O)NO` [BB94, reference compound] as the compound, how does the “reduction of elastinolytic activity” value ([1]; 1 μmol/L) read?
**A.** 95±4%

**Q.** Which “less potent against other MMPs than against human MMP-12” value (other MMPs [2]) does the source give for `NC(=O)[C@H](CCC(=O)O)NC(=O)[C@H](CCC(=O)O)NC(=O)[C@H](Cc1cc(-c2ccc(-c3cccc(Cl)c3)cc2)no1)CP(=O)(O)c1ccc(Br)cc1` [RXP470.1] here?
**A.** 2 to 4 orders of magnitude

**Q.** What about the “rate of FasL-induced apoptosis” value [3] of the same compound?
**A.** 70±29 ×10^4 ALU

**Q.** And the Ki (mouse MMP-12)?
**A.** 4 nM

**Q.** What about the Ki (human MMP-12) of the same compound?
**A.** 0.2 nM

**Q.** What about the macrophage proliferation ([4]; absence of added active MMP-12, control 36±5%) of the same compound?
**A.** 46±13%

**Q.** And the macrophage proliferation ([4]; presence of added active MMP-12, MMP-12 alone 46±2%)?
**A.** 39±12%

**Q.** What about the “form observed in plasma of infused mice (mass spectroscopy fingerprint analysis)” value [5] of the same compound?
**A.** intact form

**Q.** And the tolerability [6]?
**A.** well tolerated

**Q.** And the body weight ([6]; control 35.7±1.2 g)?
**A.** 36.2 ± 0.9 g

**Q.** What about the inhibition of apoptosis [7, 12] of the same compound?
**A.** 91%

**Q.** And the “apoptotic rate relative to control cells” value ([7]; no added MMP-12)?
**A.** significantly reduced

**Q.** What about the “effect on reduction of full-length N-cadherin expression by active MMP-12” value (N-cadherin; coincubation with active MMP-12) of the same compound?
**A.** reversed

**Q.** And the “formation of the cleaved fragment of N-cadherin” value (N-cadherin; in the presence of active MMP-12)?
**A.** negated

**Q.** And the “reduction of atherosclerotic plaque cross-sectional area” value ([8]; at 4 different vascular sites, male and female mice, Western diet)?
**A.** approximately 50%

**Q.** What about the “frequency of intraplaque macrophage apoptosis” value ([8]; baseline 15.3±3.0%) of the same compound?
**A.** 18.1±5.8%

**Q.** And the “reduction in apoptotic frequency, cleaved PARP-1 immunohistochemistry” value ([8]; brachiocephalic artery plaques)?
**A.** 57%

**Q.** What about the “reduction in apoptotic frequency, pyknotic/fragmented nuclei” value ([8]; brachiocephalic artery plaques) of the same compound?
**A.** 43%

**Q.** What about the “reduction of the number of ISEL-positive macrophages” value ([8]; brachiocephalic artery plaques, P<0.05) of the same compound?
**A.** 42%

**Q.** What about the “increase of smooth muscle cell:macrophage ratio” value ([8]; brachiocephalic artery, P<0.05) of the same compound?
**A.** 33%

**Q.** And the “smooth muscle cells as a proportion of all plaque cells” value ([8]; brachiocephalic artery, control 31±3%, P<0.05)?
**A.** 41±3%

**Q.** And the “percentage of macrophages of plaque cells” value ([8]; brachiocephalic artery, control 42±1%, P<0.01)?
**A.** 36±2%

**Q.** And the “area of calcification normalized to lesion area” value ([8]; control 5.9±2.2%)?
**A.** 0.8±0.6%

**Q.** And the “percentage of proliferating macrophages in brachiocephalic plaques, Ki67” value ([8]; control 14.8±3.1%)?
**A.** 13.6±2.2%

**Q.** And the “necrotic core size, percentage of total plaque area” value ([8]; control 24±2%)?
**A.** 13±3%

**Q.** And the “number of lesions showing elastin fragmentation” value ([8]; control 37%, P<0.05)?
**A.** 8%

**Q.** And the “increase in collagen content of lesions” value ([8]; did not reach statistical significance)?
**A.** 26%

**Q.** And the minimum cap thickness ([8]; no inhibitor 8.7±1.0, baseline 10.2±1.5)?
**A.** 16.4±2.2 μm

**Q.** And the “lesion size, brachiocephalic artery” value ([8]; treated mice, at commencement of drug administration 147±32)?
**A.** 153±31 ×10^3 μm^2

**Q.** What about the “total elastin content of plaques” value ([8]; vs control) of the same compound?
**A.** no difference

**Q.** And the “endothelial coverage over plaques” value ([8]; vs control mice)?
**A.** no differences

**Q.** What about the “expression of vascular cell adhesion molecule-1 and MCP-1 and -2” value ([8]; vs control mice) of the same compound?
**A.** no difference

**Q.** And the “reduction in the number of mice with any detectable atherosclerotic lesion, thoracic aorta” value ([8]; vs controls)?
**A.** 70%

**Q.** And the “reduction in the number of plaques containing buried fibrous layers” value ([8]; vs controls)?
**A.** 65%

**Q.** And the “reduction of plaque cross-sectional area, brachiocephalic artery” value ([8]; vs controls after 12 weeks of high-fat feeding, P<0.05)?
**A.** 44%

**Q.** What about the “decrease in the area of calcification normalized to lesion area” value ([8]; vs controls, P<0.01) of the same compound?
**A.** 86%

**Q.** What about the “reduction in lesion necrotic core size” value ([8]; vs controls, P<0.05) of the same compound?
**A.** 46%

**Q.** And the “reduction in plaque area, aortic sinus” value ([8]; vs controls, P<0.05)?
**A.** 37%

**Q.** What about the “reduction in plaque area, proximal aorta” value ([8]; vs controls, P<0.05) of the same compound?
**A.** 61%

**Q.** And the “reduction in plaque size, thoracic aorta” value ([8]; vs controls, P<0.05)?
**A.** 88%

**Q.** And the “reduction in the incidence of calcification in lesions” value ([8]; vs controls, P<0.05)?
**A.** 72%

**Q.** What about the “in vitro selectivity for MMP-12 over other MMPs” value (other MMPs [9]) of the same compound?
**A.** greater than 100 fold

**Q.** What about the inhibition of apoptosis [10, 12] of the same compound?
**A.** 91%

**Q.** What about the “apoptotic rate relative to control cells” value ([10]; no added MMP-12) of the same compound?
**A.** significantly reduced

**Q.** What about the “proliferative rate of sponge macrophages” value ([11]; control 4.0±1.1%) of the same compound?
**A.** 5.6±1.6%

**Q.** What about the “apoptotic cells in sponges” value ([11]; mouse, in vivo) of the same compound?
**A.** no apoptotic cells were detected

**Q.** And the “reduction of invasive capacity of monocyte/macrophages” value ([11]; vs controls, P<0.01)?
**A.** 48%

**Q.** And the “reduction of elastinolytic activity” value ([1]; 100 nmol/L, P<0.05)?
**A.** 74%

**Q.** And the “elastinolytic activity, fluorescence of total plaque area” value ([1]; 100 nmol/L, incubation buffer alone 4.1±0.5%)?
**A.** 1.1±0.3%
